Source: ChEMBL document CHEMBL5143539, “Synthesis and evaluation of dual-action kanglemycin-fluoroquinolone hybrid antibiotics” (Bioorg Med Chem Lett, 2022)
In brackets after ≈: the same amount, converted by molar mass.

Assays:
Staphylococcus aureus [1] = assay: Antibacterial activity against rifampicin resistant Staphylococcus aureus harboring RpoBH481Y mutant assessed as inhibition of bacterial growth; format: functional
Staphylococcus aureus [2] = assay: Antibacterial activity against wild type Staphylococcus aureus assessed as inhibition of bacterial growth; format: functional
Staphylococcus aureus [3] = assay: Antibacterial activity against ciprofloxacin resistant Staphylococcus aureus harboring ParCS80F and GyrAS84L double mutant assessed as inhibition of bacterial growth; format: functional
Staphylococcus aureus [4] = assay: Antibacterial activity against Staphylococcus aureus harboring RpoBH481Y/ParCS80F/GyrAS84L triple mutant assessed as inhibition of bacterial growth; format: functional
Escherichia coli = assay: Antibacterial activity against Escherichia coli assessed as inhibition of bacterial growth; format: functional
Outline: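 Run in duplicate, with the same result obtained in each trial.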

HEK293 = assay: Cytotoxicity against HEK293 cells; format: toxicity, cell-based, Homo sapiens

Compound | MIC (Staphylococcus aureus [1]) [µg/mL] | MIC (Staphylococcus aureus [2]) [µg/mL] | MIC (Staphylococcus aureus [3]) [µg/mL] | MIC (Staphylococcus aureus [4]) [µg/mL] | MIC (Escherichia coli) [µg/mL] | IC50 (HEK293) [µg/mL]
CC(=O)O[C@H]1[C@H](C)[C@H](O)[C@H](C)[C@@H](O)[C@@H](C(C)OC(=O)C(C)(C)CC(=O)O)/C=C/C=C(/C)C(=O)NC2=CC(=O)c3c(c(O)c(C)c4c3C(=O)[C@@](C)(O/C=C/[C@H](O[C@H]3C[C@@H]5OCO[C@@H]5[C@@H](C)O3)[C@H]1C)O4)C2=O (some centres undefined) | > 64 | 0.25 (≈ 0.255 µM) | 0.25 (≈ 0.255 µM) | > 64 | > 64 | –
CC(=O)O[C@H]1[C@H](C)[C@H](O)[C@H](C)[C@@H](O)[C@@H](C(C)OC(=O)C(C)(C)CC(=O)N[C@@H]2CCCCN(c3c(F)cc4c(=O)c(C(=O)O)cn(C5CC5)c4c3Cl)C2)/C=C/C=C(/C)C(=O)NC2=CC(=O)c3c(c(O)c(C)c4c3C(=O)[C@@](C)(O/C=C/[C@H](O[C@H]3C[C@@H]5OCO[C@@H]5[C@@H](C)O3)[C@H]1C)O4)C2=O (some centres undefined) | 16 (≈ 11.8 µM) | 16 (≈ 11.8 µM) | 16 (≈ 11.8 µM) | > 64 | > 64 | > 64
CC(=O)O[C@H]1[C@H](C)[C@H](O)[C@H](C)[C@@H](O)[C@@H](C(C)OC(=O)C(C)(C)CC(=O)O)/C=C/C=C(/C)C(=O)Nc2c3oc4cc(NC5(c6c(F)cc7c(=O)c(C(=O)O)cn8c7c6OC[C@@H]8C)CC5)cc(O)c4nc-3c3c4c(c(C)c(O)c3c2=O)O[C@](C)(O/C=C/[C@H](O[C@H]2C[C@@H]3OCO[C@@H]3[C@@H](C)O2)[C@H]1C)C4=O (some centres undefined) | 32 (≈ 22.8 µM) | 8 (≈ 5.7 µM) | 8 (≈ 5.7 µM) | > 64 | 4 (≈ 2.85 µM) | > 64
CC(=O)O[C@H]1[C@H](C)[C@H](O)[C@H](C)[C@@H](O)[C@@H](C(C)OC(=O)C(C)(C)CC(=O)NC2(c3c(F)cc4c(=O)c(C(=O)O)cn5c4c3OC[C@@H]5C)CC2)/C=C/C=C(/C)C(=O)NC2=CC(=O)c3c(c(O)c(C)c4c3C(=O)[C@@](C)(O/C=C/[C@H](O[C@H]3C[C@@H]5OCO[C@@H]5[C@@H](C)O3)[C@H]1C)O4)C2=O (some centres undefined) | > 64 | 8 (≈ 6.24 µM) | 8 (≈ 6.24 µM) | > 64 | > 64 | > 64
COc1c(N2CCN(C(=O)CC(C)(C)C(=O)OC(C)[C@H]3/C=C/C=C(/C)C(=O)NC4=CC(=O)c5c(c(O)c(C)c6c5C(=O)[C@@](C)(O/C=C/[C@H](O[C@H]5C[C@@H]7OCO[C@@H]7[C@@H](C)O5)[C@@H](C)[C@@H](OC(C)=O)[C@H](C)[C@H](O)[C@H](C)[C@H]3O)O6)C4=O)C(C)C2)c(F)cc2c(=O)c(C(=O)O)cn(C3CC3)c12 (some centres undefined) | > 64 | 64 (≈ 47.8 µM) | 32 (≈ 23.9 µM) | > 64 | > 64 | 21 (≈ 15.7 µM)
CC(=O)O[C@H]1[C@H](C)[C@H](O)[C@H](C)[C@@H](O)[C@@H](C(C)OC(=O)C(C)(C)CC(=O)O)/C=C/C=C(/C)C(=O)Nc2c3oc4cc(N5CCN(c6cc7c(cc6F)c(=O)c(C(=O)O)cn7C6CC6)CC5)cc(O)c4nc-3c3c4c(c(C)c(O)c3c2=O)O[C@](C)(O/C=C/[C@H](O[C@H]2C[C@@H]3OCO[C@@H]3[C@@H](C)O2)[C@H]1C)C4=O (some centres undefined) | 32 (≈ 22.6 µM) | 0.5 (≈ 0.353 µM) | 0.5 (≈ 0.353 µM) | > 64 | 8 (≈ 5.65 µM) | > 64
CC(=O)O[C@H]1[C@H](C)[C@H](O)[C@H](C)[C@@H](O)[C@@H](C(C)OC(=O)C(C)(C)CC(=O)N2Cc3cc(-c4ccc5c(=O)c(C(=O)O)cn(C6CC6)c5c4OC(F)F)ccc3[C@H]2C)/C=C/C=C(/C)C(=O)NC2=CC(=O)c3c(c(O)c(C)c4c3C(=O)[C@@](C)(O/C=C/[C@H](O[C@H]3C[C@@H]5OCO[C@@H]5[C@@H](C)O3)[C@H]1C)O4)C2=O (some centres undefined) | 16 (≈ 11.5 µM) | 8 (≈ 5.75 µM) | 8 (≈ 5.75 µM) | > 64 | > 64 | 19 (≈ 13.7 µM)
CC(=O)O[C@H]1[C@H](C)[C@H](O)[C@H](C)[C@@H](O)[C@@H](C(C)OC(=O)C(C)(C)CC(=O)N[C@H]2[C@@H]3CN(c4nc5c(cc4F)c(=O)c(C(=O)O)cn5-c4ccc(F)cc4F)C[C@@H]32)/C=C/C=C(/C)C(=O)NC2=CC(=O)c3c(c(O)c(C)c4c3C(=O)[C@@](C)(O/C=C/[C@H](O[C@H]3C[C@@H]5OCO[C@@H]5[C@@H](C)O3)[C@H]1C)O4)C2=O (some centres undefined) | 16 (≈ 11.6 µM) | 8 (≈ 5.8 µM) | 8 (≈ 5.8 µM) | > 64 | > 64 | > 64
CC(=O)O[C@H]1[C@H](C)[C@H](O)[C@H](C)[C@@H](O)[C@@H](C(C)OC(=O)C(C)(C)CC(=O)N2CCN(c3cc4c(cc3F)c(=O)c(C(=O)O)cn4C3CC3)CC2)/C=C/C=C(/C)C(=O)NC2=CC(=O)c3c(c(O)c(C)c4c3C(=O)[C@@](C)(O/C=C/[C@H](O[C@H]3C[C@@H]5OCO[C@@H]5[C@@H](C)O3)[C@H]1C)O4)C2=O (some centres undefined) | > 64 | 16 (≈ 12.4 µM) | 32 (≈ 24.7 µM) | > 64 | > 64 | 23 (≈ 17.8 µM)
COc1c(N2CCCC(N(C)c3cc(O)c4nc5c6c7c8c(C)c(O)c6c(=O)c(c-5oc4c3)NC(=O)/C(C)=C\C=C\[C@H](C(C)OC(=O)C(C)(C)CC(=O)O)[C@H](O)[C@@H](C)[C@@H](O)[C@@H](C)[C@H](OC(C)=O)[C@H](C)[C@@H](O[C@H]3C[C@@H]4OCO[C@@H]4[C@@H](C)O3)/C=C/O[C@@](C)(O8)C7=O)C2)c(F)cc2c(=O)c(C(=O)O)cn(C3CC3)c12 (some centres undefined) | 16 (≈ 10.9 µM) | 8 (≈ 5.43 µM) | 16 (≈ 10.9 µM) | > 64 | 64 (≈ 43.4 µM) | 36 (≈ 24.4 µM)
COc1c(N2C[C@@H]3CCCN(C(=O)CC(C)(C)C(=O)OC(C)[C@H]4/C=C/C=C(/C)C(=O)NC5=CC(=O)c6c(c(O)c(C)c7c6C(=O)[C@@](C)(O/C=C/[C@H](O[C@H]6C[C@@H]8OCO[C@@H]8[C@@H](C)O6)[C@@H](C)[C@@H](OC(C)=O)[C@H](C)[C@H](O)[C@H](C)[C@H]4O)O7)C5=O)[C@@H]3C2)c(F)cc2c(=O)c(C(=O)O)cn(C3CC3)c12 (some centres undefined) | > 64 | 32 (≈ 23.4 µM) | 32 (≈ 23.4 µM) | > 64 | > 64 | 28 (≈ 20.5 µM)
CC(=O)O[C@H]1[C@H](C)[C@H](O)[C@H](C)[C@@H](O)[C@@H](C(C)OC(=O)C(C)(C)CC(=O)O)/C=C/C=C(/C)C(=O)Nc2c3oc4cc(N5Cc6cc(-c7ccc8c(=O)c(C(=O)O)cn(C9CC9)c8c7OC(F)F)ccc6[C@H]5C)cc(O)c4nc-3c3c4c(c(C)c(O)c3c2=O)O[C@](C)(O/C=C/[C@H](O[C@H]2C[C@@H]3OCO[C@@H]3[C@@H](C)O2)[C@H]1C)C4=O (some centres undefined) | 2 (≈ 1.32 µM) | 1 (≈ 0.662 µM) | 1 (≈ 0.662 µM) | > 64 | 16 (≈ 10.6 µM) | > 64
COc1c(N2CCCC(N(C)C(=O)CC(C)(C)C(=O)OC(C)[C@H]3/C=C/C=C(/C)C(=O)NC4=CC(=O)c5c(c(O)c(C)c6c5C(=O)[C@@](C)(O/C=C/[C@H](O[C@H]5C[C@@H]7OCO[C@@H]7[C@@H](C)O5)[C@@H](C)[C@@H](OC(C)=O)[C@H](C)[C@H](O)[C@H](C)[C@H]3O)O6)C4=O)C2)c(F)cc2c(=O)c(C(=O)O)cn(C3CC3)c12 (some centres undefined) | > 64 | 32 (≈ 23.6 µM) | 16 (≈ 11.8 µM) | > 64 | > 64 | 23 (≈ 17 µM)
CO/N=C1\CN(c2nc3c(cc2F)c(=O)c(C(=O)O)cn3C2CC2)CC1CNC(=O)CC(C)(C)C(=O)OC(C)[C@H]1/C=C/C=C(/C)C(=O)NC2=CC(=O)c3c(c(O)c(C)c4c3C(=O)[C@@](C)(O/C=C/[C@H](O[C@H]3C[C@@H]5OCO[C@@H]5[C@@H](C)O3)[C@@H](C)[C@@H](OC(C)=O)[C@H](C)[C@H](O)[C@H](C)[C@H]1O)O4)C2=O (some centres undefined) | > 64 | 16 (≈ 11.8 µM) | 8 (≈ 5.91 µM) | > 64 | > 64 | > 64
CNC1CCCN(c2c(F)cc3c(=O)c(C(=O)O)cn(C4CC4)c3c2OC)C1 (centres undefined) [BALOFLOXACIN] | 0.13 (≈ 0.334 µM) | 0.13 (≈ 0.334 µM) | 4 (≈ 10.3 µM) | 4 (≈ 10.3 µM) | 0.5 (≈ 1.28 µM) | –
N[C@@H]1CCCCN(c2c(F)cc3c(=O)c(C(=O)O)cn(C4CC4)c3c2Cl)C1 [BESIFLOXACIN] | 0.031 (≈ 0.0787 µM) | 0.031 (≈ 0.0787 µM) | 0.5 (≈ 1.27 µM) | 0.5 (≈ 1.27 µM) | 0.25 (≈ 0.635 µM) | –
O=C(O)c1cn(C2CC2)c2cc(N3CCNCC3)c(F)cc2c1=O [CIPROFLOXACIN] | 0.25 (≈ 0.754 µM) | 0.25 (≈ 0.754 µM) | 32 (≈ 96.6 µM) | – | – | –
C[C@H]1NCc2cc(-c3ccc4c(=O)c(C(=O)O)cn(C5CC5)c4c3OC(F)F)ccc21 [GARENOXACIN] | 0.016 (≈ 0.0375 µM) | 0.016 (≈ 0.0375 µM) | 0.5 (≈ 1.17 µM) | 0.5 (≈ 1.17 µM) | 0.016 (≈ 0.0375 µM) | –
COc1c(N2CCNC(C)C2)c(F)cc2c(=O)c(C(=O)O)cn(C3CC3)c12 (centres undefined) [GATIFLOXACIN] | 0.063 (≈ 0.168 µM) | 0.063 (≈ 0.168 µM) | 2 (≈ 5.33 µM) | 2 (≈ 5.33 µM) | 0.016 (≈ 0.0426 µM) | –
CO/N=C1\CN(c2nc3c(cc2F)c(=O)c(C(=O)O)cn3C2CC2)CC1CN (centres undefined) [GEMIFLOXACIN] | 0.016 (≈ 0.0411 µM) | 0.016 (≈ 0.0411 µM) | 1 (≈ 2.57 µM) | 1 (≈ 2.57 µM) | 0.0078 (≈ 0.02 µM) | –
COc1c(N2C[C@@H]3CCCN[C@@H]3C2)c(F)cc2c(=O)c(C(=O)O)cn(C3CC3)c12 [MOXIFLOXACIN] | 0.016 (≈ 0.0399 µM) | 0.016 (≈ 0.0399 µM) | – | – | 0.031 (≈ 0.0772 µM) | –
C[C@H]1COc2c(C3(N)CC3)c(F)cc3c(=O)c(C(=O)O)cn1c23 [PAZUFLOXACIN] | 0.13 (≈ 0.408 µM) | 0.13 (≈ 0.408 µM) | 4 (≈ 12.6 µM) | 4 (≈ 12.6 µM) | 0.016 (≈ 0.0503 µM) | –
N[C@@H]1[C@H]2CN(c3nc4c(cc3F)c(=O)c(C(=O)O)cn4-c3ccc(F)cc3F)C[C@@H]12 [TROVAFLOXACIN] | 0.016 (≈ 0.0384 µM) | 0.0078 (≈ 0.0187 µM) | 1 (≈ 2.4 µM) | 1 (≈ 2.4 µM) | 0.0078 (≈ 0.0187 µM) | –
